Beta2AR agonist = human beta-2 adrenergic receptor agonism by FAP; P07550; Am2.2-beta2AR cells, FAP receptor internalization, flow cytometry; response, % (test concentration not listed); 340,000 compounds, 0.43% hits; AID 504454;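 active = response above a set limit, near 3 SD of response in nonfluorescent compounds, cut at about 42% in these data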
PfGluPho inh = PfG6PD (Plasmodium falciparum) enzyme inhibition | PfGluPho enzyme, NADPH resazurin-diaphorase fluorescence | inhibition, % at 20 µM | 350,000 compounds, 0.78% hits;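 active = inhibition reaching at least a set limit at 20 µM in the primary screen, cut at about 59% in these data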;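 note: 0% = DMSO wells with substrate and 100% = DMSO wells lacking glucose-6-phosphate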
UCH37 inh = inhibitors of human deubiquitinating enzyme UCH37; Q9Y5K5; purified proteasome/UCH37, Ub-AMC cleavage fluorescence; inhibition, % (concentration not given with the values); 330,000 compounds, 0.33% hits;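 active = mean inhibition over replicate wells above about 20%, limit read from the data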;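 note: 0% = compound-free wells with enzyme and 100% = wells lacking proteasome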
Target sequence (Q9Y5K5 whole entry, looked up): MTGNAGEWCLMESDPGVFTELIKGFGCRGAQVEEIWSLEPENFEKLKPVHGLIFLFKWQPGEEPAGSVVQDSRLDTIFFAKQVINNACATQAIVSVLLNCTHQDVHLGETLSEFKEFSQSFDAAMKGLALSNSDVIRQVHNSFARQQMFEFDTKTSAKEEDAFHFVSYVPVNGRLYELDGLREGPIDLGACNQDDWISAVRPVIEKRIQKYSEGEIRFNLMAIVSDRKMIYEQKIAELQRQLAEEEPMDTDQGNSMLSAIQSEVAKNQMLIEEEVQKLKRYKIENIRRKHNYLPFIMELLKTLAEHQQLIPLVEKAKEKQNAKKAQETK
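Reagent: Ub-AMC substrate; assay system: Proteasome-associated human UCH37 deubiquitinase; controls: no-proteasome and no-compound wells; read-out: % inhibition of Ub-AMC cleavage fluorescence; timing: 30 min preincubation with enzyme, 25 min cleavage at room temperature; signal: AMC fluorescence from Ub-AMC cleavage, excitation 355 nm, emission 460 nm; buffer or medium: Tris-HCl pH 7.4 plus ovalbumin, ATP-MgCl2, DTT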
H9c2 protect = myocardial damage modulation in H9c2 cells; H9c2 cardiomyocytes, H2O2 injury protection, ATPLite, 2 h; protection from H2O2 cell death, % at 20 µM; 360,000 compounds, 0.63% hits;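 active = compounds giving at least 50% protection of heart cells from peroxide-induced death in the single-dose screen, raw or plate-pattern-corrected value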;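 note: 0% = DMSO wells with peroxide and 100% = DMSO wells without peroxide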
aDG glyco act = alpha-DG glycosylation activation; Pro5-aDG cells, alpha-DG glycosylation AlphaScreen (IIH6); 0% Pro5, 100% B10-LARGE cell signal; activation, % at 10 µM; 360,000 compounds, 0.22% hits;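 active = activation of at least 8% versus controls, or a plate z-score of at least 8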;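 note: Pro5 are CHO cells carrying HIG-tagged alpha-DG that lacks glycosylation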
HKDC1 inhibitor = HKDC1 (human) hexokinase inhibition. recombinant HKDC1, G6PDH/diaphorase resazurin coupled fluorescence. inhibition, % at 20 µM. 340,000 compounds, 0.16% hits;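 active = inhibition above about 35% when tested at 20 µM, limit read from the data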;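 note: plate controls were DMSO wells with enzyme for no effect and DMSO wells lacking enzyme for full effect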
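Material: recombinant HKDC1 hexokinase; Amount: HKDC1 at 5 µg/mL; Medium: Tris pH 8.0 buffer with MgCl2, Tween-20, BSA, BME; Schedule: 90 min reaction incubation at room temperature, dark; Technique: coupled resazurin fluorescence, excitation 525 nm, emission 613 nm.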
PfG6PD confirm = confirmation of Plasmodium falciparum G6PD inhibitors; shares compounds with PfGluPho inh; recombinant PfGluPho, NADPH-diaphorase-resazurin fluorescence; inhibition, % at 20 µM; 2,400 compounds, 34% hits; AID 504753;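 active = inhibition of at least 50% at 20 µM in any single replicate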;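 note: 0% = DMSO with substrate and 100% = DMSO lacking glucose-6-phosphate substrate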
Diaphorase 10uM = inhibits diaphorase or oxidizes, flagging false PfG6PD hits. diaphorase-coupled resazurin reduction, fluorescence, NADPH 10 uM. shares compounds with PfGluPho inh. AID 504862. inhibition, % at 20 µM. 820 compounds, 39% hits;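 active = average inhibition reaching 50% or more with the compound at 20 µM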;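 note: resorufin red fluorescence formed as diaphorase reduces resazurin using NADPH; 0% = DMSO with enzyme and 100% = DMSO without enzyme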
Diaph ctr 30uM = diaphorase inhibition or oxidation at 30 uM NADPH. 820 compounds, 29% hits. shares compounds with PfGluPho inh. inhibition, % at 20 µM. Diaphorase/resazurin coupled assay, resorufin fluorescence;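 active = inhibition averaging 50% or more, tested at 20 µM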;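 note: 0% = DMSO with enzyme and 100% = DMSO wells lacking diaphorase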
* marks the source's active call; other numbers are inactive results; . = no result shown. Hits are enriched below; roughly 2.1% of the tested compounds scored in any of these assays.

SMILES	Beta2AR agonist	PfGluPho inh	UCH37 inh	H9c2 protect	aDG glyco act	HKDC1 inhibitor	PfG6PD confirm	others
COc1cccc(C2(c3cccc(OC)c3)CC2C(=O)Nc2cccc3ccccc23)c1 (stereo not drawn)	-1	15	2	-2	0	-2	.
Cc1ccsc1/C=N/NC(=O)c1nnn(-c2nonc2N)c1-c1ccc2c(c1)OCO2	-4	66*	.	10	0	1	32
C(=NNc1nc(-c2ccccc2)cc(-c2ccccc2)n1)c1cccnc1	.	.	-1	.	.	.	.
CCOc1ccccc1NC(=O)CCCNC(=O)Cn1cnc2sc(C)c(C)c2c1=O	-20	67*	0	4	0	-4	45
C[n+]1cccc2cccc([O-])c21	4	82*	4	-2	0	26	9
CCN(CC)c1ccc(NC(=O)c2ccccn2)cc1S(=O)(=O)Nc1ccccc1OC	11	60*	2	-5	0	-8	18
O=c1cnnc(N/N=C/c2ccccn2)[nH]1	-9	46	.	40	0	6	27
CN1CCN(C(=O)c2sc(=S)n(-c3ccccc3)c2N)CC1	4	82*	9	4	0	-5	83*	Diaphorase 10uM=19;Diaph ctr 30uM=-7
O=C(CNC(=O)C1COc2ccccc2O1)N/N=C\c1ccccc1Cl (stereo not drawn)	8	60*	.	-8	-1	0	-2
CCOc1ccccc1N(CC(=O)N/N=C/c1cc(Br)ccc1OC)S(C)(=O)=O	-4	118*	.	8	0	1	72*	Diaphorase 10uM=70*;Diaph ctr 30uM=56*
COc1ccc(C(=O)c2c(C(F)(F)F)oc3c2C(=O)c2ccccc2C3=O)cc1OC	8	80*	16	-21	5.7*	20	53*	Diaphorase 10uM=44;Diaph ctr 30uM=52*
NC(=S)NN=Cc1nccc2c(C(F)(F)C(F)(F)C(F)(F)F)cccc12	.	-17	.	5	0	.	.
O=C1C(=NO)CCc2ccccc21	12	62*	.	-16	2	26	29
COc1cc(C=NNC(=S)Nc2cccc(Cl)c2C)ccc1OCC(=O)N1CC(C)OC(C)C1 (stereo not drawn)	.	.	5	.	.	.	.
O=C(NCC1CCCO1)C(=O)NN=Cc1ccc(O)c(Cl)c1 (stereo not drawn)	.	.	18	.	.	.	.
CCOC(=O)C1CCN(C(=O)C2CCN(c3nn4c(=O)cc(C)nc4s3)CC2)CC1	-4	3	2	8	0	-7	.
COc1ccc2cc(C3=CC(=O)CCC3)ccc2c1	10	79*	-52	-16	0	2	35
CCNC(=S)NN=Cc1cc(Br)cc(Br)c1OC	.	.	4	.	.	.	.
Cc1ccc(NC(=O)CSc2ccccc2)cc1S(=O)(=O)N1CCCCC1	4	7	1	-16	0	0	.
O=[N+]([O-])c1ccc(O)c2ncccc12	0	63*	6	20	0	15	44
Cc1ccc(Cc2c(-c3ccc(Br)cc3)nc3ccc(Br)cn23)cc1	.	67*	.	-17	0	.	-9
O=[N+]([O-])c1ccc(C=Nc2cccc3ccccc23)s1	-2	71*	2	-14	1	21	18
CC(=NNc1nc(-c2ccccc2)c(CC(=O)O)s1)c1ccccc1	.	.	8	.	.	.	.
CN(C)c1cccc2c1c(NC(=O)c1ccc(Cl)cc1)nn2C	2	103*	7	12	0	8	73*	Diaphorase 10uM=31;Diaph ctr 30uM=52*
CC1=C(C(N)=O)C(c2ccccc2[N+](=O)[O-])n2ncnc2N1 (stereo not drawn)	9	65*	2	-5	0	2	0
CN1c2ccsc2/C(=N/NC(=O)c2c(F)cccc2F)CS1(=O)=O	-1	4	.	4	0	-7	.
Cc1c(C)c2c(C)nn(-c3ccccc3)c2[nH]c1=O	-6	9	0	2	0	1	.

Screens as filed in PubChem BioAssay.
